Source: PubChem BioAssay
NALP1 inh = NALP1 inhibition; S. cerevisiae NALP1/ASC/caspase-1 growth, X-gal OD620, 72 h; inhibition, % at 10 µM; 280,000 compounds, 0.61% hits; in the data active means inhibition mostly above about 24%, no sharp cut-off; inactive means mostly below about 32%
ATG4B inh = inhibitors of human ATG4B cysteine protease | inhibition, % at 8.33 µM | ATG4B cleavage of LC3-PLA2, NBD-HPC fluorescence, 1 h | 340,000 compounds, 0.51% hits | Q9Y4P1 | AID 504462; in the data active means inhibition above about 40%
Target sequence (Q9Y4P1 whole entry, looked up): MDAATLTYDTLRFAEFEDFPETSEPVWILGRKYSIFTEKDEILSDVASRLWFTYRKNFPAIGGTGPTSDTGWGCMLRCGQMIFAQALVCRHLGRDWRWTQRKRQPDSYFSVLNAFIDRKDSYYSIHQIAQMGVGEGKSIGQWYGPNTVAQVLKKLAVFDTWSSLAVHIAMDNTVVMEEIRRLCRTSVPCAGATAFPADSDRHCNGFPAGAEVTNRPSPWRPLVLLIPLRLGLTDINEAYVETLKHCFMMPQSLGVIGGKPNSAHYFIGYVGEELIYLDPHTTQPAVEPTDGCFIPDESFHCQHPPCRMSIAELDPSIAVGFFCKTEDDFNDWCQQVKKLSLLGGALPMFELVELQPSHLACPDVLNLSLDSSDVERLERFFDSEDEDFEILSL
NLRP3 yeast inh = NALP3 inhibition in yeast. Yeast reconstituted NLRP3/ASC/caspase-1, beta-gal luminescence, 24 h. inhibition, % at 10 µM. 330,000 compounds, 0.39% hits;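 active means inhibition of 50% or more; inactive means inhibition below 50%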
ALR H2O2 inh = blocks human ALR sulfhydryl oxidase activity. P55789. purified ALR, DTT oxidation, H2O2 HRP-luminol luminescence. inhibition, % (concentration not given with the values). 290,000 compounds, 3.8% hits. AID 485317;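 active means mean replicate inhibition above about 79%, with every replicate also reaching it, limit read from the data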
Calb FLC = C. albicans growth modulation with fluconazole; C. albicans CaCi-2 + fluconazole, Alamar Blue growth, 48 h; growth inhibition, % (no concentration beside the values); 300,000 compounds, 0.57% hits; AID 1979;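 active means growth inhibition above about 58% in most replicates, limit read from the data, passing the limit was not always enough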;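 further: all wells also contain fluconazole at 8 µg/ml as a sub-toxic cotreatment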
UCH37 DUB inh = inhibitors of human deubiquitinating enzyme UCH37. Q9Y5K5. 330,000 compounds, 0.33% hits. inhibition, % (concentration not given with the values). purified proteasome/UCH37, Ub-AMC cleavage fluorescence. AID 588478;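 active means mean inhibition over replicate wells above about 20%, limit read from the data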
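Test system – human UCH37 enzyme supplied as purified proteasome complex · Incubation – 30 min preincubation with enzyme, 25 min cleavage at room temperature · Detection – AMC fluorescence from Ub-AMC cleavage, excitation 355 nm, emission 460 nm · Benchmarks – no-proteasome wells (full inhibition) and compound-free wells (no inhibition)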
Hits are given with their value; 0 = inactive; ? = inconclusive; - = no result shown. The list is not random: actives were taken first. Their share in the collection is about 4.8%.

SMILES	NALP1 inh	ATG4B inh	NLRP3 yeast inh	ALR H2O2 inh	Calb FLC	UCH37 DUB inh
Cc1cc(NC(=O)c2cccc(Oc3ccccc3)c2)n[nH]1	0	0	0	0	95.9	0
NC(=S)N/N=C/c1cccc(O)c1O	0	0	0	98.2	0	-
CSC1=NC(=O)/C(=C/c2ccc(SC)cc2)S1	0	0	0	0	0	0
c1coc(-c2nnc(-c3ccco3)nn2)c1	0	0	0	-	0	31.9
COc1cc(C=NNC(N)=S)ccc1OCC(=O)Nc1ccc(C)cc1	-	-	-	-	-	0
CCCCn1cnc2cc(NCc3ccncc3)ccc21	0	0	0	0	0	0
O=[N+]([O-])c1cccc(-c2cn3nc(-c4ccccc4)c(-c4ccccc4)nc3n2)c1	0	0	0	0	0	0
O=C(Nc1ccc(Cl)c(Cl)c1)Nc1ccccc1C(=O)O	0	0	0	98	0	0
CC(=NNC(=O)C(=O)Nc1c(C)n(C)n(-c2ccccc2)c1=O)c1ccc(Cl)s1	-	-	-	-	-	0
CNC(=O)CN1C(=O)CSc2ncccc21	41	0	0	0	0	0
COCOc1ccc(C=O)c(O)c1	-	0	0	0	0	0
COc1ccc(N2CCN(c3n[nH]c(N)n3)CC2)cc1	0	0	0	98	0	0
CCCc1[nH]c2ccc(C#N)cc2c1CCC	0	0	0	97	0	-
COc1c(C=NNc2ccc(C(=O)O)cc2)c(CCN(C)C(C)=O)cc2c1OCO2	-	-	-	-	-	0
COc1ccc([C@@H]2CC(=O)c3c(O)cc(O[C@@H]4OC(CO[C@@H]5OC(C)[C@H](O)[C@H](O)C5O)[C@@H](O)[C@@H](O)C4O)cc3O2)cc1O (stereo not given in full)	-	0	0	0	0	0
CCOC(=O)c1cc2sc(C)cc2n1CC(=O)N1CCN(C(=O)c2ccco2)CC1	0	0	0	99.0	0	0
COc1ccc(CN2C(=O)c3cccnc3C2Nc2ccc(OC)c(Cl)c2)cc1 (stereo not given)	0	0	0	-	0	0
CCc1cc2c(=O)n(Cc3ccco3)c(SCc3c(C)noc3C)nc2s1	0	0	0	99	0	0
C=CCOc1ccc(CNc2ccc3[nH]c(=O)[nH]c3c2)cc1OC	0	0	-	-	-	0
O=C(NN=Cc1ccncc1)c1cccc([N+](=O)[O-])c1	-	-	-	-	-	0
N#Cc1ccc(C2=NC(C(F)(F)F)(C(F)(F)F)c3c(n(Cc4ccco4)c(=O)[nH]c3=O)N2)cc1	0	0	0	96	0	0
CC(=NNc1nccnc1Cl)c1c(F)c(F)c(F)c(F)c1F	-	-	-	-	-	0
CCN(CC)CCN1C(=O)/C(=C\c2ccc(Cl)c([N+](=O)[O-])c2)SC1=Nc1ccc(OC)cc1	43.6	0	0	0	0	0
CC(C)CCN1CCN(C2CCN(c3ccccc3)CC2)CC1CCO (stereo not given)	0	0	0	98	0	0
O=C(CSc1nnc(-c2ccc3c(c2)OCCO3)o1)N1CCCC1	0	0	0	99	0	0
SMILES	NALP1 inh	ATG4B inh	NLRP3 yeast inh	ALR H2O2 inh	Calb FLC	UCH37 DUB inh
Cc1nnc(SCc2cnc(-c3ccccc3)o2)[nH]c1=O	0	0	0	98.6	0	0
CC(=NNC(=O)c1cccs1)c1cccnc1	-	-	-	-	-	0
CC1=NN(C(N)=S)C(=O)C1N=Nc1c(C)cc(C)cc1C (stereo not given)	0	0	0	0	0	0
CC(=O)Nc1ccc(N2CCCC2)cc1	0	0	0	0	0	0
CCOC(=O)/C(=C/c1ccc(OC(=O)c2ccncc2)cc1)C(C)=O	0	0	0	0	0	0
CCOC(=O)CCC(=O)O[C@H]1[C@H](O[C@@H]2[C@@H](C)[C@H](O[C@H]3C[C@@](C)(OC)[C@@H](O)[C@H](C)O3)[C@@H](C)C(=O)O[C@H](CC)[C@@](C)(O)[C@H](O)[C@@H](C)C(=O)[C@H](C)C[C@@]2(C)O)O[C@H](C)C[C@@H]1N(C)C	92	0	-	0	0	-
CCOc1cc(C=NNC(=O)c2cccc(S(=O)(=O)N3CCCC3)c2)ccc1O	-	0	0	95	-	0
O=C(/C=C/c1ccc(Cl)cc1)N(Cc1ccccc1)c1ccccn1	0	0	0	0	?	27
CC(C)(Oc1ccc(Cl)cc1)C(=O)NN=Cc1cn[nH]c1-c1ccccc1	-	-	-	-	-	0
CCOc1ccc(C=NNC(=O)CNC(=O)c2ccc(S(=O)(=O)N3CCOCC3)cc2)cc1	-	-	-	-	-	0
Cc1cc(Oc2ncccc2[N+](=O)[O-])c2cc(Cl)ccc2n1	0	0	0	97.2	0	0
S=C(NCC1CCCO1)NC12CC3CC(CC(C3)C1)C2 (stereo not given)	20	0	0	0	0	0
O=C(O)c1cc([N+](=O)[O-])ccc1Nc1ccccc1	0	0	0	0	0	0
